Counter-ions that a name gives are not always drawn. Like-named read-outs stand apart in the source and are kept apart here.
Key:
[1] = system: bloodstream form T. b. brucei (strain 427); assay: In vitro toxicity assay for T. b. brucei; format: cell-based; settings: for EC50: read-out: T. b. brucei EC50, strain 427, 48 h + 24 h Alamar Blue
[2] = system: HeLa cells; assay: In vitro toxicity assay for HeLa mammalian cells; format: cell-based, human; settings: read-out: HeLa EC50
Outline: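 Alamar Blue assay on HeLa cells grown in DMEM with 10% FCS and 2 mM L-glutamine. Cells plated at 3 × 10^5 cells mL−1 and exposed to serially diluted test compound for 16 h before Alamar Blue addition. Fluorescence read at ex 544/em 590 nm; EC50 derived from the dose-response.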

[3] = target: T1, recombinant T. b. brucei CTPS (Trypanosoma brucei brucei, UniProt Q4GZ95); assay: CTPS enzyme assay; format: biochemical
T1 sequence (Q4GZ95 1-589): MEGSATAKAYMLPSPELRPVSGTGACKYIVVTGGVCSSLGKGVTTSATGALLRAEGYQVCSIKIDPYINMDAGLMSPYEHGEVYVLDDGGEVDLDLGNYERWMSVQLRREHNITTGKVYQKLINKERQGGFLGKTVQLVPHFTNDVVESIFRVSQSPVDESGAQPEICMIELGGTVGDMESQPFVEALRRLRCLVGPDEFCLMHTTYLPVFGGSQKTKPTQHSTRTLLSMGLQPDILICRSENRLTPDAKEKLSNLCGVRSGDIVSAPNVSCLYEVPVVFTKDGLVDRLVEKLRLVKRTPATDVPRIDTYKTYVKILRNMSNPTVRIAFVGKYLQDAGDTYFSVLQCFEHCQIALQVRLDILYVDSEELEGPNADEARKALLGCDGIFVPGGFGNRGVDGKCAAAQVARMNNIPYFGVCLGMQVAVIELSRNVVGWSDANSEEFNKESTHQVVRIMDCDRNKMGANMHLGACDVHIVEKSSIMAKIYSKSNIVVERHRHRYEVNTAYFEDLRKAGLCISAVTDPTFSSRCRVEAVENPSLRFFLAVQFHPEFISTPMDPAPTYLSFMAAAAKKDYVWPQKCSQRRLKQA
Outline: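 Recombinant T. b. brucei CTPS measured by coupled spectrophotometric assay with pyruvate kinase/lactate dehydrogenase. Enzyme pre-incubated with varied test-compound concentrations at room temperature, then added to reaction mix; A341 decrease monitored; IC50.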

[4] = target: T1, recombinant T. b. brucei CTPS; settings: 3-Br versus 3-Cl (Acivicin); cited from earlier work
[5] = system: bloodstream form T. b. brucei (strain 427); settings: 3-Br versus 3-Cl (Acivicin); cited from earlier work
[6] = system: HeLa cells; settings: 3-Br versus 3-Cl (Acivicin); cited from earlier work
[7] = 16 hours incubation before Alamar Blue

Row | Compound | S.I. selectivity index (EC50 HeLa/EC50 T. b. brucei) [1] | EC50 ([2]; Homo sapiens, HeLa, 16 h) [µM] | IC50 [3] [µM] | also measured
1 | N[C@H](C(=O)O)[C@@H]1CC(Cl)=NO1 [Acivicin, reference compound] | 36 | 16.3 |  | 
2 | O=C(O)CC1CC(Br)=NO1 (centres unmarked) [Compound 4, 2-(3-bromo-4,5-dihydroisoxazol-5-yl)acetic acid] | >5 | > 500 | > 500 | inhibitory activity against CTPS, in words [3]: inactive
3 | CCN1N=C(Cl)C[C@H]1[C@H](N)C(=O)O (relative stereo) [Compound 8b, (S*)-2-amino-2-((S*)-3-chloro-1-ethyl-4,5-dihydro-1H-pyrazol-5-yl)acetic acid hydrochloride] |  | > 500 | > 500 | 
4 | N[C@H](C(=O)O)[C@@H]1CC(Br)=NO1 [Compound 1, Br-Acivicin] |  |  |  | times more potent than Acivicin as a CTPS inhibitor ([3]; relative to Acivicin): 3; EC50 [1]: 0.038 ± 0.013 µM; times more efficacious than Acivicin as an anti-trypanosomal agent ([1]; relative to Acivicin): 12; EC50 [2, 7]: 15.1 ± 1.2 µM; increase of the inhibitory potency against CTPS [4]: three fold; increase in the in vitro anti-trypanosomal activity [5]: twelve-fold; toxicity against mammalian cells [6]: unaffected
5 | Cl.NCCN1N=C(Cl)CC1C(N)C(=O)O (centres unmarked) [9a,b, 2-amino-2-(1-(2-aminoethyl)-3-chloro-4,5-dihydro-1H-pyrazol-5-yl)acetic acid monohydrochloride] |  | > 500 | 0.125 ± 0.002 | inhibitory activity against CTPS, in words [3]: sub-micromolar inhibition; times more potent than Acivicin as a CTPS inhibitor ([3]; relative to Acivicin): about three times more potent
6 | N[C@H](C(=O)O)[C@@H]1CC(Cl)=NN1Cc1ccccc1 (relative stereo) [Compound 7b, (S*)-2-amino-2-((S*)-1-benzyl-3-chloro-4,5-dihydro-1H-pyrazol-5-yl)acetic acid hydrochloride] |  | > 500 | > 500 | 
7 | CCN1N=C(Cl)C[C@@H]1[C@H](N)C(=O)O.Cl (relative stereo) [Compound 8a, (S*)-2-amino-2-((R*)-3-chloro-1-ethyl-4,5-dihydro-1H-pyrazol-5-yl)acetic acid hydrochloride] | >5 | > 500 | 0.1 ± 0.004 | inhibitory activity against CTPS, in words [3]: sub-micromolar inhibition; times more potent than Acivicin as a CTPS inhibitor ([3]; relative to Acivicin): about three times more potent; increase of trypanocidal activity upon conversion into the methyl ester (times) ([1]; methyl ester versus free amino acid): about 9
8 | COC(=O)[C@@H](N)[C@@H]1CC(Cl)=NO1 [Acivicin-COOMe] |  |  |  | EC50 [1]: 22.4 ± 1.3 µM; EC50 [2, 7]: 41.9 ± 3.1 µM
9 | COC(=O)[C@@H](N)[C@@H]1CC(Br)=NO1 [1-COOMe] |  |  |  | EC50 [1]: 2.1 ± 0.5 µM; EC50 [2, 7]: 12.5 ± 1.6 µM
10 | CN(C)C1=NO[C@H]([C@H](N)C(=O)O)C1 [Compound 3, (S)-2-amino-2-((S)-3-(dimethylamino)-4,5-dihydroisoxazol-5-yl)acetic acid] | >5 | > 500 | > 500 | inhibitory activity against CTPS, in words [3]: complete loss of the inhibitory potency
11 | COC1=NO[C@H]([C@H](N)C(=O)O)C1 [Compound 2, (S)-2-amino-2-((S)-3-methoxy-4,5-dihydroisoxazol-5-yl)acetic acid] | >5 | > 500 | > 500 | 
12 | CC(C)(C)OC(=O)N[C@H](C(=O)O)[C@@H]1CC(Br)=NO1 [Compound 5] |  |  |  | CTPS inhibitory potency relative to Br-Acivicin ([3]; relative to Br-Acivicin): twice more potent; EC50 [1]: 3.4 ± 0.4 µM; EC50 [2, 7]: 4.6 ± 0.5 µM
13 | N[C@H](C(=O)O)[C@H]1CC(Cl)=NN1Cc1ccccc1 (relative stereo) [Compound 7a, (S*)-2-amino-2-((R*)-1-benzyl-3-chloro-4,5-dihydro-1H-pyrazol-5-yl)acetic acid hydrochloride] |  | > 500 | > 500 | 
14 | O=C(N[C@H](C(=O)O)[C@@H]1CC(Br)=NO1)OCc1ccccc1 [Compound 6, (S)-(benzyloxycarbonylamino)-2-((S)-3-bromo-4,5-dihydro-isoxazol-5-yl)acetic acid] |  | 410 ± 39 | 1.74 ± 0.4 | times weaker than Acivicin as a CTPS inhibitor ([3]; relative to Acivicin): 5; times weaker than Br-Acivicin as a CTPS inhibitor ([3]; relative to Br-Acivicin): 17

Reference: publication PMC3744939 (ChemMedChem, 2012)
